Measured values as given in ChEMBL document CHEMBL1629579, “Correlating echinocandin MIC and kinetic inhibition of fks1 mutant glucan synthases for Candida albicans: implications for interpretive breakpoints” (Antimicrob Agents Chemother, 2009).
Converted amounts (≈) assume the structure as drawn. Numbered stars: 1 amine (or outer) side, 2 acyl side, 3 side chain; on linkers, the order of the positions; unused ones are H or OH. Bridge positions count the residues as written; N and C are the ends. Square brackets hold non-standard residues; d marks the D form. Peptide text beside a SMILES is read from it. * marks the point of attachment. hTyr(3S-OH,4S-OH,3'-OSO3H) = N[C@H](C(=O)O)[C@H](O)[C@@H](O)c1ccc(O)c(OS(=O)(=O)O)c1; pTerphenylCO(4''-OnC5H11) = CCCCCOc1ccc(-c2ccc(-c3ccc(C(=O)*)cc3)cc2)cc1; Orn(4R-OH,5R-OH) = O=C([C@H](C[C@@H](O)[C@@H](O)N[*:3])N[*:1])[*:2]; hTyr(3S-OH,4S-OH) = N[C@H](C(=O)O)[C@H](O)[C@@H](O)c1ccc(O)cc1; Pro(3S-OH,4S-Me) = C[C@H]1CN[C@H](C(=O)O)[C@H]1O; X1 = CCCCCOc1ccc(-c2cc(-c3ccc(C(=O)*)cc3)no2)cc1; Gln(3R-OH) = NC(=O)C[C@@H](O)[C@H](N)C(=O)O; Hyp = O=C(O)[C@@H]1C[C@@H](O)CN1

How the values were obtained:
Candida albicans [1] = test: Antimicrobial activity against Candida albicans 1002 by M27-A3 method in presence of 50% human serum; assay type: functional
Summary of the method: (§1)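 Broth microdilution per CLSI M27-A3 in RPMI 1640, done in triplicate on three separate days. Each strain was tested with and without 50% human serum. C. krusei ATCC 6258 and C. parapsilosis ATCC 22019 served as QC strains. Arithmetic means are reported, and geometric means were used for comparison.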

Candida albicans [2] = test: Antimicrobial activity against Candida albicans 3107 by M27-A3 method in presence of 50% human serum; assay type: functional; summary of the method: as §1
Candida albicans [3] = test: Antimicrobial activity against Candida albicans 5415 harboring FKS1 T1933C mutant gene and FKS1 hotspot1 S645P mutant gene by M27-A3 method in presence of 50% human serum; assay type: functional; summary of the method: as §1
Candida albicans [4] = test: Antimicrobial activity against Candida albicans 121 harboring FKS1 G4082A mutant gene and FKS1 hotspot2 R1361H mutant gene by M27-A3 method; assay type: functional; summary of the method: as §1
Candida albicans [5] = test: Antimicrobial activity against Candida albicans 90 harboring FKS1 G4082R mutant gene and FKS1 hotspot2 R1361R/H mutant gene by M27-A3 method; assay type: functional; summary of the method: as §1
Candida albicans [6] = test: Antimicrobial activity against Candida albicans A15 harboring FKS1 T1933Y mutant gene and FKS1 hotspot1 S645S/P mutant gene by M27-A3 method in presence of 50% human serum; assay type: functional; summary of the method: as §1
Candida albicans [7] = test: Antimicrobial activity against Candida albicans A15-10 harboring FKS1 T1933C mutant gene and FKS1 hotspot1 S645P mutant by M27-A3 method in presence of 50% human serum; assay type: functional; summary of the method: as §1
[8] = Inhibition of Candida albicans 36082 1,3-beta-D-glucan synthase subunit FKS1p
Summary of the method: (§2)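 Enzyme is product-entrapped 1,3-β-D-glucan synthase, enriched from membranes of each strain grown at 37°C with shaking in YPD broth to early stationary phase. Filtration polymerization assay uses [3H]UDPG, started by adding enzyme and run 60 min at 25°C. Echinocandins are added as serial dilutions, with 1% DMSO controls for anidulafungin. IC50 is from a variable-slope sigmoidal fit; values are triplicate arithmetic means.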

[9] = Inhibition of Candida albicans 3795 1,3-beta-D-glucan synthase subunit FKS1p; summary of the method: as §2
[10] = Inhibition of Candida albicans 2762 1,3-beta-D-glucan synthase subunit FKS1p T1922C mutant; summary of the method: as §2
[11] = Inhibition of Candida albicans 89 1,3-beta-D-glucan synthase subunit FKS1p C1934A mutant; summary of the method: as §2
[12] = Inhibition of Candida albicans 122 1,3-beta-D-glucan synthase subunit FKS1p C1946A mutant; summary of the method: as §2
[13] = Inhibition of Candida albicans 90 1,3-beta-D-glucan synthase subunit FKS1p G4082R mutant; summary of the method: as §2
[14] = Inhibition of Candida albicans A15 1,3-beta-D-glucan synthase subunit FKS1p T1933Y mutant; summary of the method: as §2
[15] = Inhibition of Candida albicans A15-10 1,3-beta-D-glucan synthase subunit FKS1p T1933C mutant; summary of the method: as §2
Candida albicans [16] = test: Activity at Candida albicans 3107 1,3-beta-D-glucan synthase subunit FKS1p
Summary of the method: (§3)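 Glucan synthase from cells grown at 37°C with vigorous shaking to early stationary phase in YPD. Membrane enzyme enriched by product entrapment. Serial echinocandin dilutions; ANF controls held 1% DMSO. Reaction started by adding enzyme, run 60 min at 25°C in a filtration polymerization assay, stopped on ice. IC50 from a variable-slope sigmoidal fit; means of three repetitions on separate days.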

Candida albicans [17] = test: Activity at Candida albicans 3795 1,3-beta-D-glucan synthase subunit FKS1p; summary of the method: as §3
Candida albicans [18] = test: Activity at Candida albicans 177 1,3-beta-D-glucan synthase subunit FKS1p T1922C mutant
Summary of the method: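 Product-entrapped 1,3-β-D-glucan synthase from cells grown in YPD at 37°C to early stationary phase. Wells held 50 mM HEPES pH 7.5, 10% glycerol, 1.5 mg/ml BSA, 25 mM KF, 1 mM EDTA, 25 μM GTP-γ-S, 1 μg enzyme and [3H]UDPG (0.015–2 mM). Reactions ran 60 min at 25°C. Vmax and Km came from Lineweaver-Burke plots, in triplicate.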

Candida albicans [19] = test: Selectivity ratio of Ki for Candida albicans 177 1,3-beta-D-glucan synthase subunit FKS1p T1922C mutant to Ki for Candida albicans SC5314 wild type 1,3-beta-D-glucan synthase subunit FKS1p
Candida albicans [20] = test: Selectivity ratio of Ki for Candida albicans 2762 1,3-beta-D-glucan synthase subunit FKS1p T1922C mutant to Ki for Candida albicans SC5314 wild type 1,3-beta-D-glucan synthase subunit FKS1p
Candida albicans [21] = test: Selectivity ratio of Ki for Candida albicans 205 1,3-beta-D-glucan synthase subunit FKS1p T1933C mutant to Ki for Candida albicans SC5314 wild type 1,3-beta-D-glucan synthase subunit FKS1p
Candida albicans [22] = test: Selectivity ratio of Ki for Candida albicans 5415 1,3-beta-D-glucan synthase subunit FKS1p T1933C mutant to Ki for Candida albicans SC5314 wild type 1,3-beta-D-glucan synthase subunit FKS1p
Candida albicans [23] = test: Selectivity ratio of Ki for Candida albicans 89 1,3-beta-D-glucan synthase subunit FKS1p C1934A mutant to Ki for Candida albicans SC5314 wild type 1,3-beta-D-glucan synthase subunit FKS1p
Candida albicans [24] = test: Selectivity ratio of Ki for Candida albicans 85 1,3-beta-D-glucan synthase subunit FKS1p C1934T mutant to Ki for Candida albicans SC5314 wild type 1,3-beta-D-glucan synthase subunit FKS1p
Candida albicans [25] = test: Selectivity ratio of Ki for Candida albicans 122 1,3-beta-D-glucan synthase subunit FKS1p C1946A mutant to Ki for Candida albicans SC5314 wild type 1,3-beta-D-glucan synthase subunit FKS1p
Candida albicans [26] = test: Selectivity ratio of Ki for Candida albicans 121 1,3-beta-D-glucan synthase subunit FKS1p G4082A mutant to Ki for Candida albicans SC5314 wild type 1,3-beta-D-glucan synthase subunit FKS1p
Candida albicans [27] = test: Selectivity ratio of Ki for Candida albicans 194 1,3-beta-D-glucan synthase subunit FKS1p C1934T/G4082R mutant to Ki for Candida albicans SC5314 wild type 1,3-beta-D-glucan synthase subunit FKS1p
Candida albicans [28] = test: Selectivity ratio of Ki for Candida albicans 90 1,3-beta-D-glucan synthase subunit FKS1p G4082R mutant to Ki for Candida albicans SC5314 wild type 1,3-beta-D-glucan synthase subunit FKS1p
Candida albicans [29] = test: Selectivity ratio of Ki for Candida albicans A15 1,3-beta-D-glucan synthase subunit FKS1p T1933Y mutant to Ki for Candida albicans SC5314 wild type 1,3-beta-D-glucan synthase subunit FKS1p
Candida albicans [30] = test: Selectivity ratio of Ki for Candida albicans A15-10 1,3-beta-D-glucan synthase subunit FKS1p T1933C mutant to Ki for Candida albicans SC5314 wild type 1,3-beta-D-glucan synthase subunit FKS1p

Structure (SMILES)	MIC (Candida albicans [1]) [µg/mL]	MIC (Candida albicans [2]) [µg/mL]	MIC (Candida albicans [3]) [µg/mL]	MIC (Candida albicans [4]) [µg/mL]	MIC (Candida albicans [5]) [µg/mL]	MIC (Candida albicans [6]) [µg/mL]	MIC (Candida albicans [7]) [µg/mL]	IC50 [8] [µg/mL]	Ki [8] [µg/mL]	IC50 [9] [µg/mL]	Ki [9] [µg/mL]	IC50 [10] [µg/mL]	Ki [10] [µg/mL]	IC50 [11] [µg/mL]	Ki [11] [µg/mL]	IC50 [12] [µg/mL]	Ki [12] [µg/mL]	IC50 [13] [µg/mL]	Ki [13] [µg/mL]	IC50 [14] [µg/mL]	further results
CC[C@H](C)C[C@H](C)CCCCCCCCC(=O)N[C@H]1C[C@@H](O)[C@@H](NCCN)NC(=O)[C@@H]2[C@@H](O)CCN2C(=O)[C@H]([C@H](O)CCN)NC(=O)[C@H]([C@H](O)[C@@H](O)c2ccc(O)cc2)NC(=O)[C@@H]2C[C@@H](O)CN2C(=O)[C@H]([C@@H](C)O)NC1=O [CASPOFUNGIN]	0.5	0.33	8	2 (≈ 1.83 µM)	1 (≈ 0.915 µM)	8	16	0.0009 (≈ 0.000823 µM)	0.00095 (≈ 0.000869 µM)	0.00144 (≈ 0.00132 µM)	0.00467 (≈ 0.00427 µM)	0.91 (≈ 0.832 µM)	0.49893 (≈ 0.456 µM)	2.075 (≈ 1.9 µM)	0.86 (≈ 0.787 µM)	0.08266 (≈ 0.0756 µM)	0.29167 (≈ 0.267 µM)	0.02043 (≈ 0.0187 µM)	0.14815 (≈ 0.136 µM)	0.2181 (≈ 0.199 µM)	IC50 [15]: 0.3224 µg/mL (≈ 0.295 µM); Ki [15]: 1.358 µg/mL (≈ 1.24 µM); Km (Candida albicans [16]): 102 µM; Vmax (Candida albicans [16]): 6.04 nmol/min; Km (Candida albicans [17]): 88 µM; Vmax (Candida albicans [17]): 6.63 nmol/min; Km (Candida albicans [18]): 50 µM; Vmax (Candida albicans [18]): 4.4 nmol/min
CCCCCOc1ccc(-c2ccc(-c3ccc(C(=O)N[C@H]4C[C@@H](O)[C@@H](O)NC(=O)[C@@H]5[C@@H](O)[C@@H](C)CN5C(=O)[C@H]([C@@H](C)O)NC(=O)[C@H]([C@H](O)[C@@H](O)c5ccc(O)cc5)NC(=O)[C@@H]5C[C@@H](O)CN5C(=O)[C@H]([C@@H](C)O)NC4=O)cc3)cc2)cc1 [ANIDULAFUNGIN] ({pTerphenylCO(4''-OnC5H11)}-[Orn(4R-OH,5R-OH)]T[Hyp][hTyr(3S-OH,4S-OH)]T[Pro(3S-OH,4S-Me)]; lactam 1-C)	0.44	0.25	8	0.25 (≈ 0.219 µM)	0.25 (≈ 0.219 µM)	2	8	0.00151 (≈ 0.00132 µM)	0.00143 (≈ 0.00125 µM)	0.00676 (≈ 0.00593 µM)	0.0167 (≈ 0.0146 µM)	1.085 (≈ 0.952 µM)	4.48127 (≈ 3.93 µM)	2.739 (≈ 2.4 µM)	1.16337 (≈ 1.02 µM)	0.491 (≈ 0.431 µM)	0.64607 (≈ 0.567 µM)	0.0406 (≈ 0.0356 µM)	0.0485 (≈ 0.0425 µM)	0.1287 (≈ 0.113 µM)	IC50 [15]: 0.901 µg/mL (≈ 0.79 µM); Ki [15]: 2.5637 µg/mL (≈ 2.25 µM); Km (Candida albicans [16]): 102 µM; Vmax (Candida albicans [16]): 6.04 nmol/min; Km (Candida albicans [17]): 88 µM; Vmax (Candida albicans [17]): 6.63 nmol/min; Km (Candida albicans [18]): 50 µM; Vmax (Candida albicans [18]): 4.4 nmol/min; Ratio Ki (Candida albicans [19]): > 100; Ratio Ki (Candida albicans [20]): > 100; Ratio Ki (Candida albicans [21]): > 100; Ratio Ki (Candida albicans [22]): > 100; Ratio Ki (Candida albicans [23]): > 100; Ratio Ki (Candida albicans [24]): > 100; Ratio Ki (Candida albicans [25]): > 100; Ratio Ki (Candida albicans [26]): > 100; Ratio Ki (Candida albicans [27]): > 100; Ratio Ki (Candida albicans [28]): > 100; Ratio Ki (Candida albicans [29]): > 100; Ratio Ki (Candida albicans [30]): > 100
CCCCCOc1ccc(-c2cc(-c3ccc(C(=O)N[C@H]4C[C@@H](O)[C@@H](O)NC(=O)[C@@H]5[C@@H](O)[C@@H](C)CN5C(=O)[C@H]([C@H](O)CC(N)=O)NC(=O)[C@H]([C@H](O)[C@@H](O)c5ccc(O)c(OS(=O)(=O)O)c5)NC(=O)[C@@H]5C[C@@H](O)CN5C(=O)[C@H]([C@@H](C)O)NC4=O)cc3)no2)cc1 [MICAFUNGIN] (X1-[Orn(4R-OH,5R-OH)]T[Hyp][hTyr(3S-OH,4S-OH,3'-OSO3H)][Gln(3R-OH)][Pro(3S-OH,4S-Me)]; lactam 1-C)	0.5	0.5	8	0.25 (≈ 0.197 µM)	0.5 (≈ 0.394 µM)	2	8	0.0102 (≈ 0.00803 µM)	0.02353 (≈ 0.0185 µM)	0.03889 (≈ 0.0306 µM)	0.05864 (≈ 0.0462 µM)	1.693 (≈ 1.33 µM)	1.44788 (≈ 1.14 µM)	2.533 (≈ 1.99 µM)	0.86713 (≈ 0.683 µM)	0.9246 (≈ 0.728 µM)	2.58853 (≈ 2.04 µM)	0.07739 (≈ 0.0609 µM)	0.26473 (≈ 0.208 µM)	0.1773 (≈ 0.14 µM)	IC50 [15]: 1.194 µg/mL (≈ 0.94 µM); Ki [15]: 2.2495 µg/mL (≈ 1.77 µM); Km (Candida albicans [16]): 102 µM; Vmax (Candida albicans [16]): 6.04 nmol/min; Km (Candida albicans [17]): 88 µM; Vmax (Candida albicans [17]): 6.63 nmol/min; Km (Candida albicans [18]): 50 µM; Vmax (Candida albicans [18]): 4.4 nmol/min
